TAAR1 ag – agonists of human TAAR1 | Q96RJ0 | AID 624467 | activation, % at 3 µM | hit rate 0.99% among 360,000 | CHO RD-HGA16 TAAR1, Fluo-8 calcium fluorescence; vehicle wells 0%, saturating PEA agonist 100%;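 active = activation above the mean activation of all test compounds in the run plus 3 SD, cut at about 38% in these data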
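Test system: RD-HGA16 (CHO) cells co-expressing Gα16 and hTAAR1 | Doses: Single dose, 3 µM | Schedule: 17-24 h seeding, 75 min 37 °C dye, 30 min RT | Evaluation: % activation from peak over basal fluorescence ratio, DMSO-to-PEA scaled | Technique: Kinetic Fluo-8 calcium fluorescence | Benchmarks: Low control DMSO, high control PEA (EC100)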
CHRM1 agonist – activates human CHRM1 receptor | P11229 | CHO-K1 hM1, Fluo-8 calcium fluorescence, agonist mode; 0% DMSO, 100% acetylcholine EC100 | activation, % at 3 µM | hit rate 0.33% among 360,000;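 active = activation above the run's mean compound activation plus 3 SD, cut at about 16% in these data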;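 also: peak over basal fluorescence ratio within a 140 s kinetic read after compound addition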
CHRM1 antagonist – antagonists of human M1 muscarinic receptor | inhibition, % at 3 µM | hit rate 1.3% among 360,000 | P11229 | AID 588852 | CHO-K1 hM1, Fluo-8 calcium fluorescence, ACh EC80 antagonist;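 active = percent inhibition above its own plate's cutoff, namely the mean of that plate's compound wells plus 3 SD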;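 also: peak over basal fluorescence ratio during 140 s after agonist addition; 0% = ACh EC80 plus DMSO and 100% = DMSO alone without agonist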
HTR2A ag – mouse HTR2A agonism via beta-arrestin recruitment; P35363; hit rate 0.66% among 360,000; CHO-K1 mHTR2A beta-arrestin complementation, luminescence; percent of 30 µM serotonin response; AID 624169; activation, % at 7.6 µM;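 active = activation above a run cutoff, the mean activation of all tested compounds plus 3 SD, cut at about 14% in these data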;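 also: 0% = plate median of compound wells and 100% = 30 µM serotonin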
Target sequence (P35363 whole entry, looked up): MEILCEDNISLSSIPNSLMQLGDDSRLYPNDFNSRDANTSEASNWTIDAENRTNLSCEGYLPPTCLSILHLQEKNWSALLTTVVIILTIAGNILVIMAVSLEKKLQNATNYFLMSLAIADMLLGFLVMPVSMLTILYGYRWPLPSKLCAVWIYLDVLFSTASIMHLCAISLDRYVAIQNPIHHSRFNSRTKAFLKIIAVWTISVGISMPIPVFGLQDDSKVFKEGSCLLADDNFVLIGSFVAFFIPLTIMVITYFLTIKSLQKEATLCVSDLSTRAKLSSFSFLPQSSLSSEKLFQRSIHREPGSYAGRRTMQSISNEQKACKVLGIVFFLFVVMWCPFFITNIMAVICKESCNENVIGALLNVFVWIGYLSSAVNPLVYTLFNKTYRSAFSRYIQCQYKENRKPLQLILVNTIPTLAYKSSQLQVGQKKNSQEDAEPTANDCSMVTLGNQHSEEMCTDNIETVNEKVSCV
CHRM1 PAM – positive allosteric modulators of human M1 muscarinic receptor | CHO-K1 hM1, Fluo-8 calcium fluorescence, ACh EC20; 0% = ACh EC20, 100% = maximal ACh | activation, % at 3 µM | hit rate 0.088% among 360,000 | AID 588819 | P11229; in the data active = activation above about 19%, passing the limit was not always enough
TAAR1 antag – antagonists of human TAAR1; CHO RD-HGA16 TAAR1, Fluo-8 calcium fluorescence, antagonist; inhibition, % at 3 µM; hit rate 1.5% among 360,000;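 active = inhibition above a per-plate cutoff, the mean inhibition of test compounds on that plate plus 3 SD, cut at about 49% in these data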;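 also: 0% = DMSO plus EC80 beta-PEA response and 100% = DMSO alone without agonist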
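System: CHO RD-HGA16 cells bearing hTAAR1. Reagent: EC80 β-phenethylamine stimulus. Schedule: seeding 17-24 h prior, 75-min 37 °C, 30-min RT dye loading. Signal: Fluo-8 intracellular calcium dye fluorescence, real-time kinetic reads. Read-out: % inhibition from peak post-agonist over basal fluorescence ratio. Benchmarks: vehicle wells and EC80 agonist wells. Replicates: n of 1.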
An asterisk follows results filed as active; nt = no result given. This is a sample that favours compounds with a hit; in the whole collection about 3.9% have one here.

SMILES | TAAR1 ag | CHRM1 agonist | CHRM1 antagonist | HTR2A ag | CHRM1 PAM | TAAR1 antag
Nc1ccc2cc3[nH]c4cc(N)ccc4c3nc2c1 | 78.1* | 35.7* | 57.1* | -2.3 | -17.9 | 63.2*
Oc1ccc(Cl)cc1CNCc1ccc(Cl)nc1 | 39.6* | 5.3 | -5.0 | -0.3 | 7.1 | 11.8
COc1ccc(CCN2C(=NC(=O)C(C)C)SC3CS(=O)(=O)CC32)cc1OC (stereo unspecified) | -0.1 | -1.9 | -12.3 | 9.0 | 8.7 | -10.9
CN1C(C(=O)Nc2ccc(F)cc2F)=CC(c2ccco2)=NS1(=O)=O | 0.8 | 0.8 | -10.5 | -4.0 | 4.4 | 20.2
CCc1nnc(SCC(=O)Nc2ccc(N3CCOCC3)cc2)n1C | -0.2 | -0.8 | -7.4 | 5.9 | 6.0 | -12.6
CCN(CC)CCC=C(c1cccs1)c1cccs1 | 1.7 | -5.9 | 95.9* | -2.6 | -28.0 | -24.3
CCOc1ccc(NCc2cccn2-c2nnc(N3CCC(C(=O)NCCCN4CCCCC4CC)CC3)s2)cc1 (stereo unspecified) | -1.2 | -5.4 | 88.1* | -12.2 | -23.3 | -7.2
CN(CC(=O)Nc1cccc(S(=O)(=O)N2CCOCC2)c1)CC(=O)Nc1ccc(Cl)c(C(F)(F)F)c1 | 28.7 | -2.3 | 41.9* | -6.1 | -13.6 | 31.4
C[C@H](CO)N1C[C@H](C)[C@@H](CN(C)C(=O)Nc2ccc3c(c2)OCO3)Oc2c(NC(=O)Nc3ccc(C(F)(F)F)cc3)cccc2C1=O | 33.9 | 1.9 | 21.1 | 5.1 | -12.5 | 79.7*
CCOC(=O)c1ccc(NS(=O)(=O)c2ccc3c(c2)NC(=O)CCS3)cc1 | 3.6 | -0.9 | -1.3 | -2.4 | 1.9 | -2.7
O=C(Nc1ccc2c(c1)CCCN2C(=O)c1cccs1)c1ccccc1 | 6.9 | -5.5 | 6.9 | -3.0 | -2.2 | 48.0
COc1ccc(NC(=S)N(CCCN2CCCC2)Cc2cccs2)cc1 | 4.0 | -8.1 | 55.2* | 0.7 | -22.6 | 0.6
CC(=O)OCC(=O)N1CCN(C(=O)C(=O)c2cccc(C(F)(F)F)c2)CC1 | 0.9 | nt | nt | nt | nt | -8.8
CNc1snc(C)c1C(=O)OCC(=O)c1ccc(OC)c(F)c1 | 8.0 | 0.4 | 40.4* | 10.7 | -17.0 | 11.0
CC(=O)O[C@@H]1C=C[C@@H](C#Cc2ccc(C(C)(C)C)cc2)O[C@@H]1COC(=O)Nc1ccccc1 | -0.9 | nt | nt | nt | nt | -22.7
Cc1ccc(NC(=O)c2ccc3c(c2)OCCO3)cc1 | 5.7 | -1.0 | 5.5 | -2.0 | 3.0 | 8.4
COc1ccc(/C=N/NC(=O)c2nnn(-c3nonc3N)c2-c2cccs2)cc1OC | 12.5 | 0.4 | 0.2 | 6.4 | -1.3 | 22.0
COC(=O)[C@]12C[C@H](CC(=O)N3CCN(C(=O)c4ccco4)CC3)C(=O)N(Cc3ccccc3)C1=C[C@H](C1CCCC1)O[C@@H]2C | -1.3 | nt | nt | nt | nt | -16.7
COC(=O)[C@@H](Cc1c[nH]c2ccccc12)NC(=O)CNC(=O)c1ccccc1OC | 0.7 | -2.5 | -5.3 | 8.2 | 4.8 | -5.9
CCN1CCN(c2ncc(C(=O)Nc3cc(Cl)ccc3OC)c3ccccc23)CC1 | 3.0 | -5.4 | 57.5* | -5.6 | -22.8 | 4.9
CCCN1C2CCCC1CC(NC(=O)c1ccccc1)C2 (stereo unspecified) | 5.6 | -5.9 | 41.9* | 5.4 | -16.1 | 4.6
Cc1nn(Cc2ccc(Cl)cc2Cl)c(C)c1NC(=O)c1sc2ccccc2c1Cl | 4.1 | -3.3 | -0.3 | 5.5 | 8.1 | -7.1
CCOC(=O)c1ccc(N2C(=O)C(CC(N)=O)N(CCc3ccc(OC)c(OC)c3)C2=S)cc1 (stereo unspecified) | -0.4 | -1.5 | -12.1 | -0.1 | 12.4 | -15.5
O=C(N/N=C/c1ccc(-c2ccccc2Cl)o1)c1ccccc1 | 5.5 | -6.1 | 6.5 | -6.4 | -7.7 | 31.0
CCOC(=O)N1CCN(C(=O)CSCC(=O)Nc2nc(-c3ccc(-c4ccccc4)cc3)cs2)CC1 | 7.6 | 4.3 | 48.2* | -0.3 | -18.6 | 70.2*
SMILES | TAAR1 ag | CHRM1 agonist | CHRM1 antagonist | HTR2A ag | CHRM1 PAM | TAAR1 antag
Cc1ccc(Cn2c(CCNc3nc(-c4ccc(Cl)c([N+](=O)[O-])c4)cs3)nc3cc(C(=O)NCCCO)ccc32)cc1 | 7.6 | -5.2 | 12.9 | -3.9 | -0.3 | 55.4*
Oc1ccc(Cl)cc1CNCc1ccc(F)c(F)c1 | 42.9* | 6.5 | -10.2 | -12.2 | 8.4 | 4.8
CC(NC(=O)COC(=O)/C(=C/c1cccs1)c1cccs1)c1ccccc1 (stereo unspecified) | 4.7 | -9.9 | 2.1 | -4.4 | -17.3 | 51.8*
Cc1nn(CC(=O)NC2CCC(C)CC2)c(C)c1[N+](=O)[O-] (stereo unspecified) | 2.9 | 0.5 | -3.5 | 1.3 | 12.8 | -5.5
Cc1ccc(NCc2nnc3n2CCCCC3)c(C)c1 | 9.3 | -1.2 | 1.7 | 3.1 | -7.7 | 11.1
CCc1cc2c(-c3ccccc3)cc(=O)oc2cc1OC(C)C(C)=O (stereo unspecified) | 17.1 | -9.7 | 27.1 | -8.0 | -19.2 | 50.4*
N/C(=N\OC(=O)Oc1ccccc1)c1ccc(Br)cc1 | 8.6 | -0.5 | -37.7 | 4.8 | 6.5 | -8.8
Cc1c(P(=S)(c2ccccc2)c2ccccc2)[n+]2ccccc2n1C/C=C/c1ccccc1 | 1.8 | -8.5 | 56.5* | 7.2 | -30.8 | 13.0
O=C(Nc1ccc2c(c1)CCC2)c1cc(=O)[nH]c2ccccc12 | -1.2 | -3.2 | -10.3 | 5.4 | -0.9 | 17.9
Cc1ccc(Nc2nnc(SCC(=O)Nc3ccc(S(=O)(=O)N4CCOCC4)cc3)s2)cc1 | 9.4 | -2.3 | 13.4 | -1.1 | -6.0 | 1.3
CC(C)(C)OC(=O)N1CCC(c2cc(=O)n3[nH]cc(C(=O)NC4CCCC4)c3n2)CC1 | -2.3 | 12.6 | -5.2 | -1.9 | 25.6* | -22.5
CC(C)c1cccc(OCCN2CCCC2)c1 | 1.4 | -7.8 | 32.7* | -1.8 | -15.8 | -17.6
Cc1cc(C)c2nc3nc(C)c(C)cc3c(N)c2c1 | -0.1 | -14.7 | 1.1 | -2.3 | 2.4 | 12.6
CCN(CC(=O)Nc1ccc(NC(C)=O)cc1)C(=O)c1cc(-c2ccccc2Cl)nc2ccccc12 | 39.3* | -0.5 | 41.0* | 7.0 | -16.0 | 71.9*
Nc1ccc2c3c(ccc([N+](=O)[O-])c13)CC2 | -2.2 | -8.5 | -8.4 | -2.3 | 8.8 | -4.1
N#CC1=C(N)NC(SCc2ccccc2)=C(C#N)C12CCCC2 | 15.5 | -3.4 | -6.3 | -0.1 | 5.2 | 46.2
Cc1ccc(C(=O)N(Cc2ccccc2)C(C)(C)C)cc1C | 13.7 | -7.0 | 51.4* | -9.7 | -25.7 | -14.0
Cc1ccc(N2CC(=O)N(NC(=O)CN3CCN(c4ccccc4)CC3)CC2=O)cc1 | -0.3 | -3.7 | 10.7 | 0.0 | -4.3 | -18.8
O=C(C(=O)N1CCN(S(=O)(=O)c2cccc3ccccc23)CC1)c1cccc(C(F)(F)F)c1 | 2.6 | nt | nt | nt | nt | 8.1
Cc1cccc(C)c1OCC(O)CN1CCc2ccccc2C1 (stereo unspecified) | 1.4 | -1.4 | 11.4 | -1.3 | -9.5 | -16.9
